Measured values from ChEMBL document CHEMBL5696442, “Discovery of type II inhibitors of TGFβ-activated kinase 1 (TAK1) and mitogen-activated protein kinase kinase kinase kinase 2 (MAP4K2)” (J Med Chem, 2015).

Experiments:
[1] = target: Mitogen-activated protein kinase 10 (Homo sapiens, UniProt P53779); experiment: Inhibition of JNK3 Lys2 labeling site in human A-375 cells at 0.05 uM by KiNativ Profiling analysis relative to control; format: cell-based
[2] = target: T1, Aurora kinase A (Homo sapiens) (UniProt O14965); experiment: Inhibition of AurA Lys2 labeling site in human A-375 cells at 5 uM by KiNativ Profiling analysis relative to control; format: cell-based
T1 sequence (whole entry): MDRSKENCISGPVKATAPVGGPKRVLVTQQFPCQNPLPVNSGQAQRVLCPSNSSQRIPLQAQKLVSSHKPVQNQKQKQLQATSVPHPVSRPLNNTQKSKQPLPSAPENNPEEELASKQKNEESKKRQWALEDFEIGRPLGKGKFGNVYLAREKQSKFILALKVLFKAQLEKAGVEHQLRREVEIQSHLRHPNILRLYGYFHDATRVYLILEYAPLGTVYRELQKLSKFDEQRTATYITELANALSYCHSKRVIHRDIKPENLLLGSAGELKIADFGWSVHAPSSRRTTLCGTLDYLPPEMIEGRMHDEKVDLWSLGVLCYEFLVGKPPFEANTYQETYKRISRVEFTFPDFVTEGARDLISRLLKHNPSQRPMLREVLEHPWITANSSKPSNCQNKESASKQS
Method in brief: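 Live A375 melanoma cells were treated with compound at 5 or 0.5 μM, then lysed. The lysates were labeled with a lysine-reactive ATP or ADP-biotin probe. Kinase protection from probe labeling was measured by KiNativ.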

[3] = target: Serine/threonine-protein kinase WNK2 (Homo sapiens) (UniProt Q9Y3S1); experiment: Inhibition of Wnk2 ATP Loop labeling site in human A-375 cells at 0.5 uM by KiNativ Profiling analysis relative to control; format: cell-based
[4] = target: Cyclin-dependent kinase 2 (Homo sapiens) (UniProt P24941); experiment: Inhibition of CDK2 Lys2 labeling site in human A-375 cells at 0.5 uM by KiNativ Profiling analysis relative to control; format: cell-based
Method in brief: (§1)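 Live A375 melanoma cells were treated with compound at 5 or 0.5 μM. The cells were then lysed, and the lysates were labeled with a lysine-reactive ATP or ADP-biotin acyl probe (KiNativ). Inhibition is the compound's protection of each kinase labeling-site peptide from probe labeling, relative to untreated control.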

[5] = target: Serine/threonine-protein kinase MARK2 (Homo sapiens) (UniProt Q7KZI7); experiment: Inhibition of MARK2 Lys2 labeling site harbouring DLKAENLLLDADMNIK in human A-375 cells at 0.05 uM by KiNativ Profiling analysis relative to control; format: cell-based
[6] = target: Serine/threonine-protein kinase WNK1 (Homo sapiens) (UniProt Q9H4A3); experiment: Inhibition of Wnk1 ATP Loop labeling site in human A-375 cells at 0.05 uM by KiNativ Profiling analysis relative to control; format: cell-based
[7] = Inhibition of p70S6K ATP Loop labeling site harbouring DLKPENIMLNHQGHVK in human A-375 cells at 5 uM by KiNativ Profiling analysis relative to control; conditions: condition cancer
[8] = target: Ribosomal protein S6 kinase alpha-3 (Homo sapiens) (UniProt P51812); experiment: Inhibition of RSK2 domain2 Protein Kinase Domain in human A-375 cells at 5 uM by KiNativ Profiling analysis relative to control; format: cell-based
Method in brief: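 Live A375 melanoma cells treated with compound at 5 or 0.5 μM, then lysed. Lysate kinases were labeled with a lysine-reactive ATP or ADP-biotin probe. Inhibition was read as protection of labeling sites from the probe.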

[9] = target: Cyclin-dependent kinase 9 (Homo sapiens) (UniProt P50750); experiment: Inhibition of CDK9 Lys2 labeling site in human A-375 cells at 5 uM by KiNativ Profiling analysis relative to control; format: cell-based; method in brief: as §1
[10] = target: Misshapen-like kinase 1 (Homo sapiens) (UniProt Q8N4C8); experiment: Inhibition of ZC3/MINK Lys2 labeling site in human A-375 cells at 0.5 uM by KiNativ Profiling analysis relative to control; format: cell-based
[11] = target: Phosphatidylinositol 4-kinase beta (Homo sapiens) (UniProt Q9UBF8); experiment: Inhibition of PI4KB ATP labeling site harbouring VPHTQAVVLNSKDK in human A-375 cells at 5 uM by KiNativ Profiling analysis relative to control; format: cell-based
[12] = target: T2, Serine/threonine-protein kinase TAO1 (Homo sapiens) (UniProt Q7L7X3); experiment: Inhibition of TAO1 Lys2 labeling site in human A-375 cells at 0.5 uM by KiNativ Profiling analysis relative to control; format: cell-based
T2 sequence (whole entry): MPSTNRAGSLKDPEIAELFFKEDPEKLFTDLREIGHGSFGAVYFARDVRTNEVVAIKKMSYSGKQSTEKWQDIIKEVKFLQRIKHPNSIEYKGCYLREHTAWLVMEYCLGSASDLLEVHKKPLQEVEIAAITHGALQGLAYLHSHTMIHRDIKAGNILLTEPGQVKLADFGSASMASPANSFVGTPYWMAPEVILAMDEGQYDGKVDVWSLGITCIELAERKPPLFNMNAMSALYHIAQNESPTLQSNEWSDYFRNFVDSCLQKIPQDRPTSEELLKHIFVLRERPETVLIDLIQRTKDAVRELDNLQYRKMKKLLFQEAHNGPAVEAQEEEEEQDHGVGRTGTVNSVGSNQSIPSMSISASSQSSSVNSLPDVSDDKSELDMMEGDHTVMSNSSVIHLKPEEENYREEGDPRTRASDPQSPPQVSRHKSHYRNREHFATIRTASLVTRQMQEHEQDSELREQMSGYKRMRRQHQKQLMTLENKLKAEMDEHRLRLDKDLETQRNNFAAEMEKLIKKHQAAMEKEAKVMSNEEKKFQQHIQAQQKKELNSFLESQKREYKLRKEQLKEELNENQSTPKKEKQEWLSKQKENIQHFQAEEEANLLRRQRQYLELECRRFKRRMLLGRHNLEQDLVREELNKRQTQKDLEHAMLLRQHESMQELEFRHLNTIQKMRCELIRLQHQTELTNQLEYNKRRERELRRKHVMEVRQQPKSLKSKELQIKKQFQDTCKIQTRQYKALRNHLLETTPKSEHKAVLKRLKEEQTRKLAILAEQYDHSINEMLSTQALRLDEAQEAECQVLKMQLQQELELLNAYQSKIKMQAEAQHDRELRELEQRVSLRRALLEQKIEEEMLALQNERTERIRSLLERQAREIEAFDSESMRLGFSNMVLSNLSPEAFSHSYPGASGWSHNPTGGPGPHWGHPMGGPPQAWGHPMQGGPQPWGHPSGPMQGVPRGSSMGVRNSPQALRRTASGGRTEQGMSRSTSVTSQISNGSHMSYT

[13] = target: Serine/threonine-protein kinase 38 (Homo sapiens) (UniProt Q15208); experiment: Inhibition of NDR1 Lys1 labeling site in human A-375 cells at 5 uM by KiNativ Profiling analysis relative to control; format: cell-based
[14] = target: Tyrosine-protein kinase Fer (Homo sapiens, UniProt P16591); experiment: Inhibition of FER Lys1 labeling site in human Huh-7 cell lysate at 1 uM by KiNativ Profiling analysis relative to control; format: subcellular

Sequence of Ribosomal protein S6 kinase alpha-3 (Homo sapiens) (P51812 whole entry, the tested form may be a part): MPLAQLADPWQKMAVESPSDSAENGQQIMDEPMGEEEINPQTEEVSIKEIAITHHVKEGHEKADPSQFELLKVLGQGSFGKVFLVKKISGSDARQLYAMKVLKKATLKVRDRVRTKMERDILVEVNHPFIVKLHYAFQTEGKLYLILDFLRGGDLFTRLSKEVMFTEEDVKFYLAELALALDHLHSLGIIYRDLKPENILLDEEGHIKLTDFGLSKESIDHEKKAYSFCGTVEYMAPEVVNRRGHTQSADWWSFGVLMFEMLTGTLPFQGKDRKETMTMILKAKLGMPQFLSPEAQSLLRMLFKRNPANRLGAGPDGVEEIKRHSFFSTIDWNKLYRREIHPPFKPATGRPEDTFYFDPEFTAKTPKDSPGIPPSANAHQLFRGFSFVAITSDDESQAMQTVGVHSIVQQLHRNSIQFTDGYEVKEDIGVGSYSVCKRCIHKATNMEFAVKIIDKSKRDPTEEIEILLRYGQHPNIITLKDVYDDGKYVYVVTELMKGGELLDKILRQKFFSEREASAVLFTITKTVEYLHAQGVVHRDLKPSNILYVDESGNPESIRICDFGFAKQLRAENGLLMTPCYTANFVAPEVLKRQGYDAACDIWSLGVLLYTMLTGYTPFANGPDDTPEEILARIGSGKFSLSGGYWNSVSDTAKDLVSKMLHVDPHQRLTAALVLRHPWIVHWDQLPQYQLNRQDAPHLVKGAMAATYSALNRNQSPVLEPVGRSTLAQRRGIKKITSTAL
Sequence of Serine/threonine-protein kinase 38 (Homo sapiens) (Q15208 2-465 limits assumed): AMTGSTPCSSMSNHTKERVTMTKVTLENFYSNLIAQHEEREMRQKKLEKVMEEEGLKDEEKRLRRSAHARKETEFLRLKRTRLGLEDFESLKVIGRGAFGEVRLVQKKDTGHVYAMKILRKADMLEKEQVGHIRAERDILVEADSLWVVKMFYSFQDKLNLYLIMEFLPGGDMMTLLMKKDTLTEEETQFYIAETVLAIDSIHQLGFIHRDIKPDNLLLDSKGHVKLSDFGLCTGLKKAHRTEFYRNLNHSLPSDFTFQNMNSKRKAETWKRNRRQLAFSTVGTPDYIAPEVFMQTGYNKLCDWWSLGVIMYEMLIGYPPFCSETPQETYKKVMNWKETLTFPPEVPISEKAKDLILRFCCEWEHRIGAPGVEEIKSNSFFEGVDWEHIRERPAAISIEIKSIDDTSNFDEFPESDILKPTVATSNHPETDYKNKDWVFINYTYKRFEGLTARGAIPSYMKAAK
Sequence of Mitogen-activated protein kinase 10 (P53779 whole entry): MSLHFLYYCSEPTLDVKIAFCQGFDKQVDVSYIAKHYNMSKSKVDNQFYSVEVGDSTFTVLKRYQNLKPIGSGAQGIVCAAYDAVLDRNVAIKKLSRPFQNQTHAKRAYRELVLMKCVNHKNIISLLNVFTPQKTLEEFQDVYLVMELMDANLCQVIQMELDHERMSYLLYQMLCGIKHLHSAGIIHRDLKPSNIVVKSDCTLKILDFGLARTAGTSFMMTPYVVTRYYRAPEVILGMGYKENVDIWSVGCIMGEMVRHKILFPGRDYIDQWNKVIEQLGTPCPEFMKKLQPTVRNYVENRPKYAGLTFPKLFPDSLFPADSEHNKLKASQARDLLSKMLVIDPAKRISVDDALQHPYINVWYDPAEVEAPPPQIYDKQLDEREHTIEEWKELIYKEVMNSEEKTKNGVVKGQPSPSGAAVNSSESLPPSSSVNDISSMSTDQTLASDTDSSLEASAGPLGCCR
Sequence of Cyclin-dependent kinase 9 (Homo sapiens) (P50750 whole entry): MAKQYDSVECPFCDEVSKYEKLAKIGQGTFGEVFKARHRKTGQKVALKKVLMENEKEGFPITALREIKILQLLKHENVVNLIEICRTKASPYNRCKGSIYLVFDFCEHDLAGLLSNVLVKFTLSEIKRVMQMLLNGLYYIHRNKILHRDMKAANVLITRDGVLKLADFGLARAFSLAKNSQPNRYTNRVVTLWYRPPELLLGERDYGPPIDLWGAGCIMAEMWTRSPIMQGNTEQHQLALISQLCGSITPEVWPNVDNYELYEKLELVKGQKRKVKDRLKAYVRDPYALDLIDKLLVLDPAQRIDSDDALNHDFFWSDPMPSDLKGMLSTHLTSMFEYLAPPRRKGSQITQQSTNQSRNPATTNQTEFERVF
Sequence of Phosphatidylinositol 4-kinase beta (Homo sapiens) (Q9UBF8 2-816 limits assumed): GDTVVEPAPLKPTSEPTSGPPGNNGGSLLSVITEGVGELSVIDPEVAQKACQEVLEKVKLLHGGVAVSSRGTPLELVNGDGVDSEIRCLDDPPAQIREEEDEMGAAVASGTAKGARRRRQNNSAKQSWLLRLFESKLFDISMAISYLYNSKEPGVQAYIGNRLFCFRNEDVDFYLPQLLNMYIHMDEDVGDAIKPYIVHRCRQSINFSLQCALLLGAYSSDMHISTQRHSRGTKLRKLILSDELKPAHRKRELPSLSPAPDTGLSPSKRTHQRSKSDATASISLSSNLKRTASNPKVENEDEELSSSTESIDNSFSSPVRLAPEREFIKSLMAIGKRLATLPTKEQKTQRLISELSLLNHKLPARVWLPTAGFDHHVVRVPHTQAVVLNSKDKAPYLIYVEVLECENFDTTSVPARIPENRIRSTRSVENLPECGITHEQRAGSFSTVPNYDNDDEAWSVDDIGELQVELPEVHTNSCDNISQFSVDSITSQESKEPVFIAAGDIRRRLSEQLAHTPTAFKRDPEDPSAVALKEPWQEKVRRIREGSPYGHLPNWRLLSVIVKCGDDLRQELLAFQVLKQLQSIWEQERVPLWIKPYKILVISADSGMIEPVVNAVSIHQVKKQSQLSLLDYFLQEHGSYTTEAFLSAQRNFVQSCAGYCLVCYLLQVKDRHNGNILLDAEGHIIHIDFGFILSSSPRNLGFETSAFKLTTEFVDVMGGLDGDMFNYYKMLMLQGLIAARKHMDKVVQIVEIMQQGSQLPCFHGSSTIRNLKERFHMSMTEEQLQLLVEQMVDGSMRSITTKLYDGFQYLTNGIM
Sequence of Misshapen-like kinase 1 (Homo sapiens) (Q8N4C8 whole entry, looked up): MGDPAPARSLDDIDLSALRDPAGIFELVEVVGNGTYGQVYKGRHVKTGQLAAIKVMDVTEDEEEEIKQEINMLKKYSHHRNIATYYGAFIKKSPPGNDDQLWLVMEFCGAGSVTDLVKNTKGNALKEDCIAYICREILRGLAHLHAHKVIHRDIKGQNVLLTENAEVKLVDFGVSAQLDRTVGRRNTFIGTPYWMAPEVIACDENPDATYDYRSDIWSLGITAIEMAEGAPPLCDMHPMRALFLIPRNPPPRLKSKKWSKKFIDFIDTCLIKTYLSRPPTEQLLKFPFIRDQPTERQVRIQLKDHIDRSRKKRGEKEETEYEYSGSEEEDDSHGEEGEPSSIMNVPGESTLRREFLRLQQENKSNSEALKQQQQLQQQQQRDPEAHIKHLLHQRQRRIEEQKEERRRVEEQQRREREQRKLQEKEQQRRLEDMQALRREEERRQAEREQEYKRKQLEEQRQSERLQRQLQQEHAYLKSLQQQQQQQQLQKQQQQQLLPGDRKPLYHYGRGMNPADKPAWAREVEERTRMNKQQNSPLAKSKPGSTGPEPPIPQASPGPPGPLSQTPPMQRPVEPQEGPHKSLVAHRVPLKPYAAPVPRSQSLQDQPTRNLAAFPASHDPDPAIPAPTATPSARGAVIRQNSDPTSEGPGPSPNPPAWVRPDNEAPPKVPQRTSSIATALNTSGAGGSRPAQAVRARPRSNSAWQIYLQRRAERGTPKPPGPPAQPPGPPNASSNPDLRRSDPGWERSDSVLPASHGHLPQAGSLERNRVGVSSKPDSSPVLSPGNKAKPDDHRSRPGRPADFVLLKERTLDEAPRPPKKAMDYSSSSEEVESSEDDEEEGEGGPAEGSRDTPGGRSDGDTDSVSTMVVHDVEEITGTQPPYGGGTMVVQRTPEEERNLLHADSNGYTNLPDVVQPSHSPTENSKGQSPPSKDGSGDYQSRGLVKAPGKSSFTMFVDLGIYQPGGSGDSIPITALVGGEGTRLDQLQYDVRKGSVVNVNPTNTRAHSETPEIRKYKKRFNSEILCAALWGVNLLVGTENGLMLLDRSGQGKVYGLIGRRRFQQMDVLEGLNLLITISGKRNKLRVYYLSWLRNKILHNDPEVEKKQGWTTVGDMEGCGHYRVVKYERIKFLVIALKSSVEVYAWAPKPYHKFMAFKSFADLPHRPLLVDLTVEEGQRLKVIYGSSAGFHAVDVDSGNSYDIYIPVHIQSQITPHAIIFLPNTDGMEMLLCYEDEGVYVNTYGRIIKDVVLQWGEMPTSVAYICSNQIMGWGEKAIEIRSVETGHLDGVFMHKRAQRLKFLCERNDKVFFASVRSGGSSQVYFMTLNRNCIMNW
Sequence of Serine/threonine-protein kinase MARK2 (Homo sapiens) (Q7KZI7 whole entry): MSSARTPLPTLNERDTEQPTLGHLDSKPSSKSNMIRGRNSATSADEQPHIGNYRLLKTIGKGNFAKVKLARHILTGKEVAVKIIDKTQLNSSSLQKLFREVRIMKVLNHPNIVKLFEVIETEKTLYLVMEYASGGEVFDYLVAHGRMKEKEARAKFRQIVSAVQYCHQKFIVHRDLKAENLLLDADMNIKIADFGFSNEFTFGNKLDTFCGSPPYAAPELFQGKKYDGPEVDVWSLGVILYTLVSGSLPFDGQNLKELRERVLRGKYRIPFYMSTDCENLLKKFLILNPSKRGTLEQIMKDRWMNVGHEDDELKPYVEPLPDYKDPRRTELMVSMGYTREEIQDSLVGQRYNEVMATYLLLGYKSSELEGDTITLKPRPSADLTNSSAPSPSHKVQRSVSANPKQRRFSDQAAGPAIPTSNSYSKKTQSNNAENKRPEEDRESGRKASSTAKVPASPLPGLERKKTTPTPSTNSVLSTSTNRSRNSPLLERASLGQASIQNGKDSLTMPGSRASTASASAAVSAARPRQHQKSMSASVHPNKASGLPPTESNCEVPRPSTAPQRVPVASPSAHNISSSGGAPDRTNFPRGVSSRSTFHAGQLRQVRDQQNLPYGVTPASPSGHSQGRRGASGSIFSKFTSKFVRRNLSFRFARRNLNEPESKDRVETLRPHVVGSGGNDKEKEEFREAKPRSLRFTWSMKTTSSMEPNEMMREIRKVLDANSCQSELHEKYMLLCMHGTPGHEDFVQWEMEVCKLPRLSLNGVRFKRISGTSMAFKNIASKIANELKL

CCN1CCN(Cc2ccc(NC(=O)c3ccc(C)c(Oc4ccnc5[nH]ccc45)c3)cc2C(F)(F)F)CC1
inhibition [1]: 50.3% | inhibition [2]: -0.8% | inhibition [3]: 11.4% | inhibition [4]: 4.5% | inhibition [5]: 19.5% | inhibition [6]: 2.4% | inhibition at 5 µM [7]: 14.7% | inhibition [8]: 0.4% | inhibition [9]: 19.2% | inhibition [10]: 70.8% | inhibition [11]: -5.8% | inhibition [12]: -5.6% | inhibition [13]: -0.8%

CNc1cc(Oc2cc(C(=O)Nc3cc(-n4cnc(C)c4)cc(C(F)(F)F)c3)ccc2C)ncn1
inhibition [14]: 18.2%

CNc1cc(Oc2cc(C(=O)Nc3cc(N4CCN(C)CC4)cc(C(F)(F)F)c3)ccc2C)ncn1
inhibition [14]: 10.6%

CCN1CCN(Cc2ccc(NC(=O)c3ccc(C)c(/C=C/c4cnc5[nH]ccc5c4OC)c3)cc2C(F)(F)F)CC1
inhibition [1]: 23.9% | inhibition [2]: 19.3% | inhibition [3]: 15.3% | inhibition [4]: 19.4% | inhibition [5]: 11.6% | inhibition [6]: 5% | inhibition at 5 µM [7]: -8% | inhibition [8]: 33.3% | inhibition [9]: 1.2% | inhibition [10]: 48.1% | inhibition [11]: -6.8% | inhibition [12]: 6.6% | inhibition [13]: 3.3%
